Data reported in ChEMBL document CHEMBL1157169, “A class of novel nitronyl nitroxide labeling basic and acidic amino acids: synthesis, application for preparing ESR optionally labeling peptides, and bioactivity investigations” (Bioorg Med Chem, 2008).
Where a SMILES comes first, the peptide text is derived from it. The star is where a group is joined. X2 = CC1(C)N(O)C(c2ccc(OCC(=O)*)cc2)=[N+]([O-])C1(C)C

Legend:
[1] = system: PC-12; assay: Radical scavenging activity in rat PC12 cells assessed as inhibition of hydrogen peroxide radical-induced cell damage by MTT assay; format: functional, cell-based
Summary of the method: (§1)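 PC12 cells grown in DMEM with 10% heat-inactivated horse serum, 5% FBS and 1.0 mM pyruvate at 37 °C, 5% CO2. Seeded at 20,000 cells/well on poly-L-lysine and attached 24 h. Pretreated 1 h with 12.5–200 µM compound. Damage induced by SNP 2 mM for 2 h (NO), H2O2 1 mM for 1 h, or H2O2 1 mM/Fe(II) 30 µM for 1 h (·OH). Media replaced, cells incubated 14 h, survival measured by MTT.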

[2] = system: PC-12; assay: Radical scavenging activity in rat PC12 cells assessed as inhibition of hydroxyl radical-induced cell damage by MTT assay; format: functional, cell-based; summary of the method: as §1
[3] = system: Aorta; assay: Nitric oxide radical scavenging activity in rat aortic strip assessed as inhibition of acetylcholine-induced vasorelaxation at 100 uM; format: functional, tissue-based
[4] = system: PC-12; assay: Radical scavenging activity in rat PC12 cells assessed as inhibition of nitric oxide radical-induced cell damage by MTT assay; format: functional, cell-based; summary of the method: as §1
[5] = system: Aorta; assay: Nitric oxide radical scavenging activity in rat aortic strip assessed as inhibition of acetylcholine-induced vasorelaxation at 1 uM; format: functional, tissue-based
[6] = system: Aorta; assay: Nitric oxide radical scavenging activity in rat aortic strip assessed as inhibition of acetylcholine-induced vasorelaxation at 10 uM; format: functional, tissue-based
[7] = Aqueous stability assessed as decomposition time at pH 11.5; format: physicochemical; conditions: buffer
Summary of the method: (§2)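 Each sample dissolved in aqueous solution at pH 2.0, 7.4 or 11.5 (final 10^-2 mM) and held at room temperature for up to 200 h. Decomposition followed by TLC (CHCl3/CH3OH, 20:1). Value is the time at which decomposition appeared.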

[8] = Aqueous stability assessed as decomposition time at pH 7.4; format: physicochemical; conditions: buffer; summary of the method: as §2
[9] = Aqueous stability assessed as decomposition time at pH 2.0; format: physicochemical; conditions: buffer; summary of the method: as §2
[10] = system: Blood; assay: Inhibition of 1 uM platelet activating factor-induced platelet aggregation in rabbit blood; format: functional, Oryctolagus cuniculus
Summary of the method: (§3)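 Platelet-rich plasma made by centrifuging normal rabbit blood anticoagulated with sodium citrate (3.8% final). Platelets adjusted to 2×10^5/µl with autologous plasma. Aggregation induced by PAF or ADP (final 10^-5–10^-7 M) and read by turbidimetry in an aggregometer. Maximal aggregation rate (Am%) taken as peak height of the curve.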

[11] = system: Rattus norvegicus; assay: Antithrombotic activity in Wistar rat assessed as dry thrombus weight at 5 umol/kg
[12] = system: Blood; assay: Inhibition of 1 uM adenosine diphosphate-induced platelet aggregation in rabbit blood; format: functional, Oryctolagus cuniculus; summary of the method: as §3
[13] = system: Blood; assay: Inhibition of 10 uM adenosine diphosphate-induced platelet aggregation in rabbit blood; format: functional, Oryctolagus cuniculus; summary of the method: as §3
[14] = system: Rattus norvegicus; assay: Antithrombotic activity in Wistar rat assessed as wet thrombus weight at 5 umol/kg; format: functional
Summary of the method: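 Male Wistar rats (250–300 g) anesthetized with pentobarbital sodium (80.0 mg/kg, ip). The right carotid artery and left jugular vein were cannulated via a polyethylene tube containing a thread, filled with NS or compound dissolved in NS (vehicle NS). Blood shunted 15 min. The thread was weighed wet, then after 2 weeks in a desiccator weighed dry. n = 10, ANOVA.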

[15] = system: Blood; assay: Inhibition of 10 uM platelet activating factor-induced platelet aggregation in rabbit blood; format: functional, Oryctolagus cuniculus; summary of the method: as §3
[16] = system: Blood; assay: Inhibition of 0.1 uM adenosine diphosphate-induced platelet aggregation in rabbit blood; format: functional, Oryctolagus cuniculus; summary of the method: as §3
[17] = system: Blood; assay: Inhibition of 0.1 uM platelet activating factor-induced platelet aggregation in rabbit blood; format: functional, Oryctolagus cuniculus; summary of the method: as §3

Structure (SMILES) | EC50 [1] [µM] | EC50 [2] [µM] | inhibition [3] [%] | EC50 [4] [µM] | inhibition [5] [%] | inhibition [6] [%] | Time [7] [h] | Time [8] [h] | Time [9] [h] | inhibition (INH) [10] [%] | dry thrombus weight [11] [mg] | inhibition (INH) [12] [%] | inhibition (INH) [13] [%] | Activity [14] [mg] | inhibition (INH) [15] [%] | inhibition (INH) [16] [%] | inhibition (INH) [17] [%]
CC1(C)N(O)C(c2ccc(OCC(=O)NCCCC[C@H](N)C(=O)O)cc2)=[N+]([O-])C1(C)C | 29.9 | 98.8 | 98.6 | 90.6 | 25.4 | 72.3 |  |  |  |  |  |  |  |  |  |  | 
CC1(C)N(O)C(c2ccco2)=[N+]([O-])C1(C)C |  |  | 44.4 |  | 1.6 | 20.2 | 18 | 30 | 15 |  |  |  |  |  |  |  | 
CC(C)(C)OC(=O)N[C@@H](CCC(=O)NCCOc1ccc(C2=[N+]([O-])C(C)(C)C(C)(C)N2O)cc1)C(=O)O | 49.9 | 59 | 96.9 | 42.7 | 26 | 72.4 |  |  |  |  |  |  |  |  |  |  | 
CC1(C)N(O)C(c2ccc(OCCNC(=O)CC[C@H](N)C(=O)N[C@@H](CS)C(=O)NCC(=O)O)cc2)=[N+]([O-])C1(C)C | 47 | 54.9 |  | 37.8 |  |  |  |  |  |  |  |  |  |  |  |  | 
CC(C)[C@H](NC(=O)[C@H](CC(=O)O)NC(=O)CNC(=O)[C@@H](N)CCCNC(=N)NC(=O)COc1ccc(C2=[N+]([O-])C(C)(C)C(C)(C)N2O)cc1)C(=O)O (H-R(X2)GDV-OH) | 32.8 | 102 | 96.6 | 93 | 26.2 | 72.8 |  |  |  | 32.8 | 4.18 | 39.6 | 50.2 | 26.11 | 50.26 | 16.38 | 19.88
N=C(N)NCCC[C@H](N)C(=O)NCC(=O)N[C@@H](CC(=O)O)C(=O)N[C@@H](CO)C(=O)O |  |  | 8.9 |  | 2.9 | 4.3 |  |  |  | 36.47 | 4.22 | 39.62 | 51.5 | 27.9 | 53.69 | 16.6 | 22.03
